We go through three compounds from ChEMBL document CHEMBL3351863, “Optimization of 2-phenyl-pyrimidine-4-carboxamides towards potent, orally bioavailable and selective P2Y(12) antagonists for inhibition of platelet aggregation” (Bioorg Med Chem Lett, 2014).

Each structure is given as a SMILES string.

In data set [1] the target is Cytochrome P450 2C9 (Homo sapiens, UniProt P11712). Nature of the data set: Inhibition of CYP2C9 in human liver microsomes assessed as reduction in diclofenac 4'-hydroxylation. In kind it is ADME. Background: Microsomes from liver hold many membrane-bound enzymes, among them those of drug oxidation.
Data set [2] deals with Platelet. Description: Inhibition of ADP-induced platelet aggregation in human platelet rich plasma by in-vitro light transmission aggregometry assay. In kind it is functional. An outline of the steps:
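Human platelet-rich plasma incubated with compound, aggregation induced by 3 µM ADP and read by light transmission aggregometry; IC₅₀ derived from concentration–response curve.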

Data set [3] addresses Cytochrome P450 2D6 (Homo sapiens, UniProt P10635). Description: Inhibition of CYP2D6 in human liver microsomes assessed as reduction in dextromethorphan-O demethylation. In kind it is ADME.
Data set [4] is described as follows: Clearance in Wistar rat at 1 mg/kg, iv. In kind it is ADME, organism-based. Further details: dose 1 mg/kg, route intravenous; call rule not given here. As to conditions: in vivo. In outline: (§1)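 Rats dosed by iv infusion at 1 mg/kg (n = 2) or orally at 10 mg/kg (n = 3); plasma levels measured, limit of quantification ca. 1 ng/mL.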
Data set [5] is described as follows: Half life in Wistar rat at 1 mg/kg, iv or 10 mg/kg, po. In kind it is ADME, organism-based. The note with it: in vivo. An outline of the steps:
as §1

The nature of data set [6]: Potency shift, ratio of IC50 for inhibition of ADP-induced platelet aggregation in human platelet rich plasma to IC50 for displacement of [3H]-2-methyl-thio-adenosine 5'-diphosphate from human recombinant P2Y12 expressed in CHO cell membranes. (In a radioligand displacement assay an active substance lowers the binding of a labelled ligand.)
Data set [7] addresses T1, Cytochrome P450 3A4 (Homo sapiens, UniProt P08684). Description: Inhibition of CYP3A4 in human liver microsomes assessed as reduction in testosterone 6beta-hydroxylation. The class given is ADME.
Data set [8] in a line: Solubility in neutral pH. In kind it is physicochemical.
A short description of data set [9]: Solubility in basic pH. In kind it is physicochemical.
A short description of data set [10]: Volume of distribution at steady state in Wistar rat at 1 mg/kg, iv or 10 mg/kg, po. The class given is ADME, organism-based. As to conditions: in vivo, read-out: Vdss. In outline:
as §1

Data set [11] in a line: Oral bioavailability in Wistar rat at 10 mg/kg. In kind it is ADME, organism-based. The note with it: Wistar, in vivo. An outline of the steps:
as §1

Data set [12] deals with Voltage-gated inwardly rectifying potassium channel KCNH2 (Homo sapiens, UniProt Q12809). Nature of the data set: Inhibition of human ERG expressed in HEK cells by patch-clamp assay. The class given is cell-based. As to conditions: hek293. On the technique in general: The patch-clamp technique gives a direct electrical read-out from membranes.
A short description of data set [13]: AUC in Wistar rat at 10 mg/kg, po. In kind it is ADME, organism-based, Plasma. More on the design: dose 10 mg/kg, route oral. As to conditions: Wistar, plasma. An outline of the steps:
as §1

For data set [14], the target named is T1, Cytochrome P450 3A4. Nature of the data set: Inhibition of CYP3A4 in human liver microsomes assessed as reduction in midazolam 1'-hydroxylation. In kind it is ADME.
In data set [15] the test system is Liver microsome. Nature of the data set: Metabolic stability assay in human liver microsomes assessed as parent drug disappearance at 1 uM after 20 mins by HPLC and mass spectrometry method. In kind it is ADME.
Data set [16] is described as follows: Cmax in Wistar rat at 10 mg/kg, po. In kind it is ADME, organism-based. Further details: dose 10 mg/kg, route oral. As to conditions: Wistar, in vivo. An outline of the steps:
as §1

Data set [17] concerns Platelet. Nature of the data set: Inhibition of ADP-induced platelet aggregation in human platelet rich plasma assessed as remaining activity at 100 nM by in-vitro light transmission aggregometry assay. The class given is functional. In outline:
(§2)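 Light transmission aggregometry in human platelet-rich plasma; compound incubated, aggregation triggered with 3 µM ADP; remaining activity (RA) recorded at a single compound level (1000, 500 or 100 nM).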

The target of data set [18] is P2Y purinoceptor 12 (Homo sapiens, UniProt Q9H244). Nature of the data set: Displacement of [3H]-2-methyl-thio-adenosine 5'-diphosphate from human recombinant P2Y12 expressed in CHO cell membranes by scintillation counting method. In outline:
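CHO cells expressing recombinant P2Y₁₂ receptors, incubated with tritium-labeled 2-methyl-thio-adenosine 5'-diphosphate plus test compound; IC₅₀ from displacement curves, each point in triplicate; reference compound run with every compound set, and set re-analyzed if its IC₅₀ fell outside pre-set 95% confidence interval.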

Data set [19] has as its system Liver microsome. Nature of the data set: Metabolic stability assay in rat liver microsomes assessed as parent drug disappearance at 1 uM after 20 mins by HPLC and mass spectrometry method. The class given is ADME.
The subject of data set [20] is Platelet. Description: Inhibition of ADP-induced platelet aggregation in human platelet rich plasma assessed as remaining activity at 500 nM by in-vitro light transmission aggregometry assay. The class given is functional. An outline of the steps:
as §2

Data set [21] can be described thus: Lipophilicity, logD of the compound. The class given is physicochemical. The note with it: octanol/water.

T1 sequence (P08684 whole entry): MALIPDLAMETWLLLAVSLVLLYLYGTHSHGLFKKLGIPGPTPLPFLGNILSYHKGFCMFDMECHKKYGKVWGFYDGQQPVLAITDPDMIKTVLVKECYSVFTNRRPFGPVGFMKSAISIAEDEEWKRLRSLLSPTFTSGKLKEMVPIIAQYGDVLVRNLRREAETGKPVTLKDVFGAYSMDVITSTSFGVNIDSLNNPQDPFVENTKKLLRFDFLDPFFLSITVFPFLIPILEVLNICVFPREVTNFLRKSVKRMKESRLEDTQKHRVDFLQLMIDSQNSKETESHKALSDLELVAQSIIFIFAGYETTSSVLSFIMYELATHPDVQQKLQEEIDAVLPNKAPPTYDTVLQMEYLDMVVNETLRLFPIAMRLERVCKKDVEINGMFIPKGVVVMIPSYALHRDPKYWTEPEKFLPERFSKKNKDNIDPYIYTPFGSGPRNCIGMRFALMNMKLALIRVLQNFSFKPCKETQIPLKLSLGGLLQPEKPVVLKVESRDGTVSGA
Chain of P2Y purinoceptor 12 (Q9H244 whole entry): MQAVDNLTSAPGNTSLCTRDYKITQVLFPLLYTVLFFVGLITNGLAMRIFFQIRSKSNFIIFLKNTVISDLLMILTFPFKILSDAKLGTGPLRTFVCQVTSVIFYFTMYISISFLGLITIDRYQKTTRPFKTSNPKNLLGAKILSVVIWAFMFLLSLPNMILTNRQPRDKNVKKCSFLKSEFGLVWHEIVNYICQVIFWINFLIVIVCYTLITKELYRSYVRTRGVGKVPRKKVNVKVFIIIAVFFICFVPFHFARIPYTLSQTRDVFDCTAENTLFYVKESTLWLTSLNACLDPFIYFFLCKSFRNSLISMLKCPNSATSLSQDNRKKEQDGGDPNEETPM
Chain of Cytochrome P450 2C9 (P11712 whole entry): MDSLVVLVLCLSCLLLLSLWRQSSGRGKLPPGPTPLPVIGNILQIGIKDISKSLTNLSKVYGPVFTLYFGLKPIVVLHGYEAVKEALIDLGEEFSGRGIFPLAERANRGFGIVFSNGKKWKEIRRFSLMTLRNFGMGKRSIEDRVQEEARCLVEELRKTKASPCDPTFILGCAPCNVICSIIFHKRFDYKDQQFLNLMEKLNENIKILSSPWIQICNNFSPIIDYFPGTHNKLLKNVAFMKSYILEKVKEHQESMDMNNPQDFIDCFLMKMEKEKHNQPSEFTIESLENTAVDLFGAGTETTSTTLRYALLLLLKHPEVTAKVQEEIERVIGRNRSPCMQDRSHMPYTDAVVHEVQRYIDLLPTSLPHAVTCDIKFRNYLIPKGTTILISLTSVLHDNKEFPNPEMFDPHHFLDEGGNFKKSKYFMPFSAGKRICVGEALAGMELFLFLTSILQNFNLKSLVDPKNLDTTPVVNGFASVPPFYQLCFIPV
Chain of Voltage-gated inwardly rectifying potassium channel KCNH2 (Q12809 whole entry): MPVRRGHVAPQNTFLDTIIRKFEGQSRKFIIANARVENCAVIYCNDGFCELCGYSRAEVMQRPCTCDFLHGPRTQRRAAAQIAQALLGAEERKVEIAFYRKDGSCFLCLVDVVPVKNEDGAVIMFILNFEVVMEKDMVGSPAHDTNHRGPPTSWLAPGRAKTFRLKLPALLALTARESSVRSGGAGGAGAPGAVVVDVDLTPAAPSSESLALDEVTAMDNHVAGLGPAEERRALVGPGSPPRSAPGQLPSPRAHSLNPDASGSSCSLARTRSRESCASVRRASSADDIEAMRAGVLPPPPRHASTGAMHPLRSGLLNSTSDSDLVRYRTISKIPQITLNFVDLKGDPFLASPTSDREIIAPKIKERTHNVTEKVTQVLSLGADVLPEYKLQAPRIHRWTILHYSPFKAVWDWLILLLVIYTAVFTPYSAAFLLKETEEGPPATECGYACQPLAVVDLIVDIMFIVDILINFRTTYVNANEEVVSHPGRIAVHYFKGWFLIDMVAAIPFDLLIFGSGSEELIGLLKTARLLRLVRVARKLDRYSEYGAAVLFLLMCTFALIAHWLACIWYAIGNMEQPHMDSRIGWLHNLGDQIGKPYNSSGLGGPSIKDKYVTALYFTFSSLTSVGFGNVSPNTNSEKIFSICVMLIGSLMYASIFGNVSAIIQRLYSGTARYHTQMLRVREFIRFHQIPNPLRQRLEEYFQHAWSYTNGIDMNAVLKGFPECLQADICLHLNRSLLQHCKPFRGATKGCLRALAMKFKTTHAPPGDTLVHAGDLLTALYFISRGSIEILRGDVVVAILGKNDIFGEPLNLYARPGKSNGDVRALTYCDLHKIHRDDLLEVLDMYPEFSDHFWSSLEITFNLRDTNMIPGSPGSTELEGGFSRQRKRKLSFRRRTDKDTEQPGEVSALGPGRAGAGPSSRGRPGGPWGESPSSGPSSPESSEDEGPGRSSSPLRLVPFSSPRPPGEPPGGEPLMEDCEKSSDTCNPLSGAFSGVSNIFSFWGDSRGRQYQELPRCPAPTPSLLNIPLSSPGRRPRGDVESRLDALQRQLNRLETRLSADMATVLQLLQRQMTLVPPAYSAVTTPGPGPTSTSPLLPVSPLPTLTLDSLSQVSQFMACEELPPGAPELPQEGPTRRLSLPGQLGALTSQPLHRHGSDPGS
Chain of Cytochrome P450 2D6 (P10635 whole entry, the tested form may be a part): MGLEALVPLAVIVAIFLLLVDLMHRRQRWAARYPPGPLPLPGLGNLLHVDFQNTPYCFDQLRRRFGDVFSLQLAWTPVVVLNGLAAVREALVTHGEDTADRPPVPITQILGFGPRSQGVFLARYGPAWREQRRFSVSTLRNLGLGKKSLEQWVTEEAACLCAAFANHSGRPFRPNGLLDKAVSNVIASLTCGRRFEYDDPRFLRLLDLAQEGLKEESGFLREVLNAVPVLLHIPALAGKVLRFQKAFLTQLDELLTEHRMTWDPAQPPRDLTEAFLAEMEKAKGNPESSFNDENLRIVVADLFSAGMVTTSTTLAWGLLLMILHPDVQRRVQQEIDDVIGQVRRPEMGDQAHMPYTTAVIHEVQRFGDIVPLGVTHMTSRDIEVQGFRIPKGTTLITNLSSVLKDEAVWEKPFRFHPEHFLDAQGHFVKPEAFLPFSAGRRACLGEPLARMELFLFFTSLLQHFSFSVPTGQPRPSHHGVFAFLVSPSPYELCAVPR

Usually IC50 stands for the concentration that gives 50% inhibition. By clearance is commonly meant the rate of elimination divided by the concentration. By half-life is commonly meant how long it takes for the measured level to halve. A high value points to slow decline. Usually bioavailability stands for the share of a dose that reaches the circulation, judged against a reference dose that is usually intravenous. A lower bioavailability goes with little systemic uptake. The term AUC denotes the area under the concentration-time curve, a measure of exposure. The low end stands for less exposure, the high end for more exposure. The term Cmax denotes the peak of the concentration-time curve. Consider `CCOC(=O)N1CCN(C(=O)[C@H](CCC(=O)O)NC(=O)c2cc(N3CC[C@H](OC)C3)nc(-c3ccccc3)n2)CC1`, for which the “inhibition (INH)” value in [1], in data set [3], in [7], in [12] and in data set [14] was “Not Active” throughout. Besides, the IC50 is 32 nM in data set [2] (Homo sapiens, Platelet, Plasma) and 16 nM in [18]. This compound yielded a clearance in [4] of 36 mL/min/kg. For the same compound, in [5], the half-life is 37.8 min. Also, the “Ratio IC50” value in data set [6] stood at 2. Besides, the solubility result in [8] and in [9] was “soluble” each time. Besides, the Vd in data set [10] worked out at 1.8 L/kg. This compound displayed a bioavailability in data set [11] of 8%. Besides, in [13], the exposure (AUC) is 0.638 µM·h. Moreover, the Stability entry in data set [15] and in data set [19] was “Stable” each time. The compound also came in with a Cmax in data set [16] of 683 nM. Further, the values for the Activity in data set [17] and in data set [20] were under 70% and under 30%, respectively.
Broadly, the logD is lipophilicity at a set pH, counting ionised and neutral species. The compound `CCOC(=O)N1CCN(C(=O)[C@H](CCC(=O)O)NC(=O)c2cc([C@@H]3C[C@H]3COC)nc(-c3ccccc3)n2)CC1` had a logD in data set [21] of 0.8. Besides, the “inhibition (INH)” value in data set [1], in [3], in data set [7], in data set [12] and in [14] was “Not Active” in each case. Also, the IC50 worked out at 589 nM in data set [2] (Homo sapiens, Platelet, Plasma) and 43 nM in data set [18]. In data set [4], this compound displayed a clearance of 14 mL/min/kg. Also, the half-life in data set [5] is 33 min. The “Ratio IC50” value in data set [6] was determined as 14. For the same compound, the solubility entry in [8] and in data set [9] was “soluble” each time. Moreover, in data set [10], the Vd amounted to 0.3 L/kg. The compound also displayed a bioavailability in [11] of 11%. Besides, the AUC in data set [13] came to 2.31 µM·h. Besides, the Stability result in data set [15] and in data set [19] was “Stable” in each case. The concentration in data set [16] peaked (Cmax) at 2820 nM. For the same compound, the Activity in data set [20] amounted to 30%.
In the case of `CCCCOC(=O)N1CCN(C(=O)[C@H](CCC(=O)O)NC(=O)c2cc([C@H]3C[C@@H]3COC)nc(-c3ccccc3)n2)CC1`, in data set [21], the logD worked out at 1.9. The half-maximal inhibitory concentration (IC50) came to 31 nM in data set [2] (platelet) and 4.8 nM in [18]. The compound further registered a clearance in [4] of 17 mL/min/kg. In addition, the half-life in [5] is 120 min. Further, the “Ratio IC50” value in data set [6] stood at 6.4. Besides, the Vd in data set [10] is 0.4 L/kg. Further, the bioavailability in [11] came out at 33%. In addition, the AUC in data set [13] is 6 µM·h. In [16], this compound came in with a Cmax of 7620 nM.
